# Laboratory results as given in ChEMBL document CHEMBL1139414, “Conformationally constrained analogues of diacylglycerol. 29. Cells sort diacylglycerol-lactone chemical zip codes to produce diverse and selective biological activities” (J Med Chem, 2008).
# The source made the active and inactive calls. The calls are words filed in the database; no cut-off is given here.
# System: not listed separately
# Assay: Selectivity ratio of Ki for mouse PKCalpha to Ki for RasGRP3
row,Structure (SMILES),Ratio Ki
1,O=C1OC(CO)(COC(=O)c2ccc([N+](=O)[O-])cc2)C/C1=C\c1ccc([N+](=O)[O-])cc1 (racemic; form 2),57

# Molecular target: Protein kinase C alpha type (Mus musculus, UniProt P20444)
# Assay: Displacement of [3H]PDBu form mouse PKCalpha by scintillation counting
# Procedure, shortened: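 Partially purified mouse PKCα; competition with [³H]PDBU. ID50 obtained by fitting a sigmoidal competition curve and converted to Ki = ID50/(1+L/Kd). Pure compounds tested at 6–7 concentrations; crude library compounds at a single 1 μM concentration. Triplicates per concentration, at least three experiments; mean ± SEM.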
row,Structure (SMILES),Ki
1,CN(C)c1cccc(C(=O)OCC2(CO)C/C(=C\c3ccc([N+](=O)[O-])cc3)C(=O)O2)c1 (racemic),31.8 nM
2,CN(C)c1ccccc1C(=O)OCC1(CO)C/C(=C\c2ccccc2[N+](=O)[O-])C(=O)O1 (racemic),134 nM
3,CN(C)c1cccc(C(=O)OCC2(CO)C/C(=C\c3cccc([N+](=O)[O-])c3)C(=O)O2)c1 (racemic),63 nM
4,CN(C)c1ccccc1C(=O)OCC1(CO)C/C(=C\c2cccc([N+](=O)[O-])c2)C(=O)O1 (racemic),44 nM
5,CN(C)c1ccc(C(=O)OCC2(CO)C/C(=C\c3cccc([N+](=O)[O-])c3)C(=O)O2)cc1 (racemic),72.4 nM
6,CN(C)c1ccc(C(=O)OCC2(CO)C/C(=C\c3ccccc3[N+](=O)[O-])C(=O)O2)cc1 (racemic),54.5 nM
7,CN(C)c1cccc(C(=O)OCC2(CO)C/C(=C\c3ccccc3[N+](=O)[O-])C(=O)O2)c1 (racemic),116 nM
8,CN(C)c1ccc(/C=C2\CC(CO)(COC(=O)c3ccc(N(C)C)cc3)OC2=O)cc1 (racemic; form 1),102 nM

# Second part, the compound after the results:
row,Ki,Structure (SMILES)
1,10.1 nM,CCCCC(CC)C(=O)OCC1(CO)C/C(=C/c2ccc(Cl)c(F)c2)C(=O)O1 (racemic)
2,38.5 nM,CN(C)c1ccccc1C(=O)OCC1(CO)C/C(=C\c2ccc([N+](=O)[O-])cc2)C(=O)O1 (racemic)
3,127 nM,CN(C)c1ccc(C(=O)OCC2(CO)C/C(=C\c3ccc([N+](=O)[O-])cc3)C(=O)O2)cc1 (racemic; form 1)
4,28.8 nM,CC(C)(C)C(=O)OCC1(CO)C/C(=C\c2ccc(Cl)c(F)c2)C(=O)O1 (racemic; form 2)
5,362 nM,CN(C)c1ccc(C(=O)OCC2(CO)C/C(=C\c3ccc([N+](=O)[O-])cc3)C(=O)O2)cc1 (racemic; form 2)
6,17.1 nM,CCCC(CCC)C(=O)OCC1(CO)C/C(=C\c2ccc(F)cc2)C(=O)O1 (racemic; form 2)
7,20.5 nM,CC(C)(C)C(=O)OCC1(CO)C/C(=C\c2ccc(F)c(Cl)c2)C(=O)O1 (racemic; form 2)
8,1080 nM,CN(C)c1ccc(/C=C2\CC(CO)(COC(=O)c3ccc(N(C)C)cc3)OC2=O)cc1 (racemic; form 2)
9,16.6 nM,CCCC(CCC)C(=O)OCC1(CO)C/C(=C\c2ccc(C(F)(F)F)cc2)C(=O)O1 (racemic; form 2)

# System: NK92
# Assay: Induction of IFN-gamma production in human NK92 cells at 1 ug/mL after 6 hrs by ELISA
# Type: functional, cell-based
# Procedure, shortened: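 NK92 cells (10⁶ cells/mL) in RPMI with 10% FCS, glutamine and Pen/Strep at 37 °C for 6 h with derivative (1 μg/mL) alone or with IL12 (100 u/10⁶ cells), in duplicate wells. IFN-γ in supernatants by ELISA.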
row,Structure (SMILES),Activity
1,CCCCC(CC)C(=O)OCC1(CO)C/C(=C/c2ccc(Cl)c(F)c2)C(=O)O1 (racemic),Active

# Molecular target: Transcription factor Jun (Mus musculus) (UniProt P05627)
# Sequence (P05627 whole entry): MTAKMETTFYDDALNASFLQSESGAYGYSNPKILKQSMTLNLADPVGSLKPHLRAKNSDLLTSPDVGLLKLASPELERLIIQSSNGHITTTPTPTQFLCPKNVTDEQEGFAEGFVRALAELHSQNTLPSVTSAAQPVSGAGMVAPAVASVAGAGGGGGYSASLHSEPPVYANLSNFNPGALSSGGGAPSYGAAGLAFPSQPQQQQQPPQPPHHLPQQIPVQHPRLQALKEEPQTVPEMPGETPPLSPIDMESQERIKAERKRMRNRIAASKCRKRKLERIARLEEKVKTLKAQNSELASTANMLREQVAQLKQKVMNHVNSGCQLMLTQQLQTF
# Assay: Activation of AP1 expressed in BALB/c mouse JB6 cells coexpressing luciferase reportet gene at 100 ng/mL after 18 hrs relative to 12-O-tetradecanoylphorbol-13-O-acetate
# Type: cell-based
# Procedure, shortened: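 JB6 P+ cells seeded at 10⁴, transfected with 4x AP-1 luciferase reporter (0.2 μg DNA) using a 3:1 lipid reagent ratio; on day 3 treated with DMSO, TPA (10 ng/mL) or DAG-lactone (100 ng/mL); luciferase read 18 h later. Values normalized to TPA-induced activity; average of 6 independent assays.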
row,Activity,Structure (SMILES)
1,Active,CCCCC(CC)C(=O)OCC1(CO)C/C(=C/c2ccc(Cl)c(F)c2)C(=O)O1 (racemic)

# Molecular target: T1, Ras guanyl-releasing protein 3 (Homo sapiens, UniProt Q8IV61)
# T1 sequence (Q8IV61 whole entry): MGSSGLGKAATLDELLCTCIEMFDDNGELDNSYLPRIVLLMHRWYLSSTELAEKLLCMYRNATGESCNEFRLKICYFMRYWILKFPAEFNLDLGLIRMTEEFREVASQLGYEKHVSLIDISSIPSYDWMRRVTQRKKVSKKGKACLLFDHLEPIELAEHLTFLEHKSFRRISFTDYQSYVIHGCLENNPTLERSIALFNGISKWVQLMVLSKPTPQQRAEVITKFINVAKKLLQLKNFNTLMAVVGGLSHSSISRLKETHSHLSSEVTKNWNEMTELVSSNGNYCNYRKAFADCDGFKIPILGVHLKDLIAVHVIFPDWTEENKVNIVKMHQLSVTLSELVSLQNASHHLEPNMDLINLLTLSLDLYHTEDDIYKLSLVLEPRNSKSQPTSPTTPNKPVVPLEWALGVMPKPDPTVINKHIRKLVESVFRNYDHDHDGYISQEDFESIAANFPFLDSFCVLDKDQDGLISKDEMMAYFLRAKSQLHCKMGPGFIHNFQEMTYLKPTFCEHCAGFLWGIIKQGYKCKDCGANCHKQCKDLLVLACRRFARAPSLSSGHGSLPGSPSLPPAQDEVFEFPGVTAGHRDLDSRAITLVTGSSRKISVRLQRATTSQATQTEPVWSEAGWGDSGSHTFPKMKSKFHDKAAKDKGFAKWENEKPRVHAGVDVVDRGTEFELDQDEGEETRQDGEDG
# Assay: Binding affinity to RasGRP3
row,Structure (SMILES),Ki
1,CN(C)c1cccc(C(=O)OCC2(CO)C/C(=C\c3ccc([N+](=O)[O-])cc3)C(=O)O2)c1 (racemic),2.3 nM
2,CN(C)c1ccccc1C(=O)OCC1(CO)C/C(=C\c2ccccc2[N+](=O)[O-])C(=O)O1 (racemic),9.4 nM
3,CN(C)c1cccc(C(=O)OCC2(CO)C/C(=C\c3cccc([N+](=O)[O-])c3)C(=O)O2)c1 (racemic),5.3 nM
4,CN(C)c1ccccc1C(=O)OCC1(CO)C/C(=C\c2cccc([N+](=O)[O-])c2)C(=O)O1 (racemic),3.9 nM
5,CN(C)c1ccc(C(=O)OCC2(CO)C/C(=C\c3cccc([N+](=O)[O-])c3)C(=O)O2)cc1 (racemic),8 nM
6,CN(C)c1ccc(C(=O)OCC2(CO)C/C(=C\c3ccccc3[N+](=O)[O-])C(=O)O2)cc1 (racemic),14.4 nM
7,CN(C)c1cccc(C(=O)OCC2(CO)C/C(=C\c3ccccc3[N+](=O)[O-])C(=O)O2)c1 (racemic),16.4 nM
8,CN(C)c1ccc(/C=C2\CC(CO)(COC(=O)c3ccc(N(C)C)cc3)OC2=O)cc1 (racemic; form 1),4.68 nM

# Further lines, results first:
row,Ki,Structure (SMILES)
1,1.8 nM,CN(C)c1ccccc1C(=O)OCC1(CO)C/C(=C\c2ccc([N+](=O)[O-])cc2)C(=O)O1 (racemic)
2,3.8 nM,CN(C)c1ccc(C(=O)OCC2(CO)C/C(=C\c3ccc([N+](=O)[O-])cc3)C(=O)O2)cc1 (racemic; form 1)
